Assay outcomes as filed in PubChem BioAssay.
TDP2 inh – TDP2 (human) inhibition, absorbance primary screen; recombinant TDP2, T5PNP hydrolysis, p-nitrophenol absorbance 415 nm; inhibition, % at 12.8 µM; 370,000 tested, 0.34% active; AID 720702;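 active = inhibition above the mean of all tested compounds plus 3 SD, set per campaign, cut at about 25% in these data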
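System: recombinant human TDP2 / Amount: 120 nM TDP2 per well / Also added: 5 mM T5PNP chromogenic substrate / Doses: 12.8 µM single point, 1% DMSO / Incubation: 2 h at 37 °C / Detection: p-Nitrophenol epi absorbance / Evaluation: % inhibition relative to enzyme-containing and enzyme-free wells / Repeats: singlicate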
mABHD4 FP – inhibits mouse alpha/beta hydrolase domain 4. 370,000 tested, 0.54% active. Q8VD66. inhibition, % at 8.92 µM. purified mABHD4, FP-Rh probe fluorescence polarization;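 active = inhibition exceeding the mean over every tested compound plus 3 SD, cut at about 30% in these data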
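Material: mouse ABHD4 enzyme, wild type; Benchmarks: S159A mutant high control, sample median low control; Buffer or medium: HEPES pH 7.0, NaCl, Pluronic buffer; Signal: fluorescence polarization; Read-out: percent inhibition of probe binding, normalized to plate controls; Timing: pre-incubation 45 min, probe exposure 60 min, at 25 °C; Dosing: 8.92 µM, single dose.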
TCR-CD3 inh – human TCR-CD3 binding inhibition. TAMRA-labeled TCR probe fluorescence, biochemical. inhibition, % at 9.4 µM. 360,000 tested, 0.37% active. AID 651800; in the data active = inhibition above about 19%;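 also: recombinant mutant TCR 2C K166C tagged with TAMRA read by polarization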
PAD4 inh – PAD4 (human) enzyme inhibition. Q9UM07. recombinant PAD4, RCA probe fluorescence polarization. inhibition, % at 6.36 µM. 330,000 tested, 0.41% active. AID 485272;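 active = percent inhibition above a cutoff equal to the mean of all tested compounds plus 3 SD, cut at about 15% in these data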
HTRA1 inhibitor – blocks human HTRA1 serine peptidase; 340,000 tested, 0.5% active; recombinant HTRA1, FP-rhodamine activity-based probe, fluorescence polarization; Q92743; inhibition, % at 5.96 µM; in the data active = inhibition above about 36%
Target sequence (Q92743 whole entry, looked up): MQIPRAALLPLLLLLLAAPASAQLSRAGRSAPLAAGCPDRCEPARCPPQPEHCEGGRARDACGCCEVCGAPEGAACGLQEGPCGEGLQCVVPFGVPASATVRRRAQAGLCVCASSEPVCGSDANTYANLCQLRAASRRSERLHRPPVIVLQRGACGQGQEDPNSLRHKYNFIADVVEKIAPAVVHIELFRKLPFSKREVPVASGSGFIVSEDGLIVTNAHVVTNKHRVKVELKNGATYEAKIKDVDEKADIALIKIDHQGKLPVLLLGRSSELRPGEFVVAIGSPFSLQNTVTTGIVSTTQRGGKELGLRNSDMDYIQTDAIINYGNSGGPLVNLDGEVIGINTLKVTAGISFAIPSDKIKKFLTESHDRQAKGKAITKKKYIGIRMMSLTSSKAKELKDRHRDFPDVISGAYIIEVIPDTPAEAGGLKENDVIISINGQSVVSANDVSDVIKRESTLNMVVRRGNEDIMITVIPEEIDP
SIAE primary – inhibitors of human sialic acid acetylesterase SIAE; 370,000 tested, 0.69% active; inhibition, % at 9.66 µM; AID 1053197; SIAE FP-Rh probe binding, fluorescence polarization; Q9HAT2;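 active = inhibition above a cutoff: mean of compounds within the control limits plus 3 SD of those, cut at about 17% in these data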
SIAE confirm – confirmation of human SIAE inhibitors; inhibition, % at 9.66 µM; AID 1117263; shares compounds with SIAE primary; SIAE FP-Rh activity-based probe, fluorescence polarization; 2,300 tested, 13% active;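 active = mean inhibition of the replicates above the hit cutoff set in the primary screen, cut at about 17% in these data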;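 also: inhibitors lower polarization as more probe stays unbound to SIAE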
Of the large screens only hits and unclear results are named; the others gave an inactive call (follow-up assays come after a bar, where shown). In the library only some 2% were active in any assay of this set; here they are far more common.

CN(C)CCOC(=O)/C(=C/c1cn(C)c2ccccc12)NC(=O)c1ccccc1	SIAE primary 18 | SIAE confirm inactive
OC(c1cccc(Cl)c1)c1ncc(-c2ccc(Oc3ccccc3)cc2)[nH]1 (centres undefined)	none (no result: PAD4 inh, HTRA1 inhibitor)
Cc1ccc(NC(=O)c2ccc(=O)[nH]n2)cc1C	none
O=C1c2cccnc2C(=O)N1Cc1ccc(F)cc1S(=O)(=O)NCc1ccco1	none
C/C(=N\NC(=O)c1ccncc1)c1ccc(N2CCOCC2)cc1	none
COCc1nnc(NC(=O)C23CC4CC(CC(C4)C2)C3)s1	SIAE primary 18 (no result: PAD4 inh) | SIAE confirm inactive
Cc1ccc(OCCOC(=O)CCc2nc3ccccc3c(=O)[nH]2)cc1	none
COC(=O)C1=C(C)N(Cc2cccc(C(F)(F)F)c2)C(=NCc2ccc(C(F)(F)F)cc2)NC1c1ccc(C(F)(F)F)cc1 (centres undefined)	none (no result: PAD4 inh, HTRA1 inhibitor)
O=C(Cn1ccc(NC(=O)OCc2ccccc2)nc1=O)NCC1CCCO1 (centres undefined)	SIAE primary 18.2 | SIAE confirm inactive
CC(C)(C)c1c(Cl)c(O)c(-c2ccccc2)c(=O)n1-c1ccccc1	SIAE primary 19.5 (no result: PAD4 inh, HTRA1 inhibitor) | SIAE confirm inactive
CC(=O)N1CCN(c2cc(C)nc3nc(C)nn23)CC1	none (no result: TCR-CD3 inh, PAD4 inh, HTRA1 inhibitor)
CC(=O)Nc1ccc(O)cc1[N+](=O)[O-]	SIAE primary 20.3 | SIAE confirm inactive
Cc1ccc(N=C(NO)c2nonc2N)c(C)c1	none
Cn1c(SCC(=O)NC(=O)c2cccc([N+](=O)[O-])c2)nnc1-c1ccc(F)cc1	SIAE primary 22.8 | SIAE confirm inactive
CN(C(=O)CN1C(=O)c2ccccc2S1(=O)=O)C1CCCCC1	none
CCOC(=O)[C@]12CCCC3=C1N(CCC3)C(=O)[C@@H](CC(=O)N1CCCC1)C2	none (no result: TCR-CD3 inh, PAD4 inh, HTRA1 inhibitor)
Cc1cc(N2CCCC2)n2nc(C)nc2n1	SIAE primary 18.5 | SIAE confirm inactive
C[C@@H]1CN([C@H](C)CO)C(=O)c2cc(Br)cnc2O[C@@H]1CN(C)C(=O)c1cccc(F)c1	SIAE primary 17 (no result: PAD4 inh) | SIAE confirm inactive
CC12CCC(=O)N1C(C(=O)NNC(=O)c1ccc(F)cc1)CS2 (centres undefined)	none
COc1ccc(Cc2nnc(N)s2)cc1	SIAE primary 17.2 | SIAE confirm inactive
Nc1[nH]c(C(=O)c2ccccc2)c(-c2ccccc2Br)c1C(=O)NCCc1c[nH]c2ccccc12	SIAE primary 19.4 (no result: PAD4 inh, HTRA1 inhibitor) | SIAE confirm inactive
CCC/C(C)=N/NC(=O)c1ccccc1O	none
COCCSc1nnc(NC(=O)c2ccc3c(c2)OCO3)s1	SIAE primary 18.5 | SIAE confirm inactive
O=C1Nc2ccccc2C1=Nc1ccc2[nH]c3ccccc3c2c1	SIAE primary 17.2 (no result: PAD4 inh) | SIAE confirm inactive
CC(C)(C)OC(=O)NCCCCC1=CC2=CC(=O)C(C)(OC(=O)c3cnc4ccccc4n3)C(=O)C2=CO1 (centres undefined)	none (no result: TDP2 inh, mABHD4 FP, TCR-CD3 inh, HTRA1 inhibitor, SIAE primary)
COc1cc(OC)cc(C2C(C#N)=C(N)Oc3n[nH]c(-c4cccnc4)c32)c1 (centres undefined)	none
COc1ccc(CN(C)C(=O)COc2cccc(-n3cnnn3)c2)cc1OC	none
c1ccc(-c2sc3ccccc3c2-c2ccc(OCCN3CCCCC3)cc2)cc1	none
COc1ccc(Br)c(Cn2c(C)c(C(=O)NCc3ccc4c(c3)OCCO4)sc2=O)c1	none (no result: PAD4 inh, HTRA1 inhibitor)
O=C(NNC(=S)NC(=O)c1cccnc1)c1ccccc1	none
CCC1(O)CCCC2C3CCC4CC(=O)CCC4(C)C3C(=O)CC21C (centres undefined)	none (no result: PAD4 inh)
Nc1[nH]c(C(=O)c2ccccc2)c(-c2ccccc2[N+](=O)[O-])c1C(=O)NCCc1c[nH]c2ccccc12	SIAE primary 18.5 (no result: PAD4 inh, HTRA1 inhibitor) | SIAE confirm inactive
CCOC(=O)[C@]12CCCCC/C=C\1N(CCc1ccc(Cl)cc1)C(=O)[C@H]2CC(=O)N1CCN(C(=O)c2ccco2)CC1	none (no result: TCR-CD3 inh, PAD4 inh, HTRA1 inhibitor)
O=C(NC(Cc1c[nH]c2ccccc12)C(=O)Nc1ccc(F)c([N+](=O)[O-])c1)c1cccs1 (centres undefined)	SIAE primary 19.1 | SIAE confirm inactive
Cc1cc(C)nc(SCc2ccc(C(=O)N/N=C/c3cccc(O)c3O)cc2)n1	SIAE primary 43.4 | SIAE confirm inactive
O=C(c1ccccc1)N1N=C(c2cccs2)CC1c1ccccc1O (centres undefined)	none
O=C(COC(=O)COc1ccc(Cl)cc1)Nc1ccc2c(c1)OCCO2	SIAE primary 18 | SIAE confirm inactive
O=C1CCCN1C(=O)CSc1ccc2ccccc2n1	none
O=C1C2C3C=CC(C3=C3CCCCC3)C2C(=O)N1c1ccccc1 (centres undefined)	SIAE primary 19.1 | SIAE confirm inactive
COc1ccc(C(CC(=O)O)NC(=O)COc2ccc(C)cc2)cc1OC (centres undefined)	SIAE primary 19.1 | SIAE confirm inactive
Cc1ccc(N=C(NO)c2nonc2N)cc1	SIAE primary 40.6 | SIAE confirm inactive
C/C=C(\C)CN1CCCC(N(C)CCc2ccc(OC)c(OC)c2)C1 (centres undefined)	none
Cc1cc[n+](-c2[nH]c(=O)sc2/C=N/N=C(\[O-])CCn2c3ccccc3c3ccccc32)cc1	SIAE primary 24 (no result: HTRA1 inhibitor) | SIAE confirm inactive
Cc1ccc(Cl)cc1NC(=O)Cn1c(C)csc1=O	SIAE primary 22.7 | SIAE confirm inactive
O=C(NCCN1CCC(n2c(=O)[nH]c3ccccc32)CC1)c1ccncc1	none (no result: PAD4 inh, HTRA1 inhibitor)
O=C(NCc1ccc(Cl)cc1)O[C@H]1CC[C@@]23CCCN2C(=O)CCC[C@H]3C1	none (no result: TCR-CD3 inh, PAD4 inh, HTRA1 inhibitor)
OC(c1ccc(-c2ccccc2)cc1)c1ncc(-c2ccc(F)cc2)[nH]1 (centres undefined)	none (no result: PAD4 inh, HTRA1 inhibitor)
CC1(C)CC(=O)C2=C(C1)N(c1ccc(F)cc1)C(N)=C(C#N)C2c1cccs1 (centres undefined)	SIAE primary 31 | SIAE confirm inactive
Cc1ccc(CN2C(=O)N/C(=C/c3ccc(-c4ccc(C(=O)O)cc4)o3)C2=O)cc1	none
CN(CC(=O)Nc1cccc(Cl)c1)S(=O)(=O)/C=C/c1ccccc1	none (no result: PAD4 inh)
Cc1cc(Cl)ccc1NC(=O)CN1CCCC1	SIAE primary 22.5 | SIAE confirm inactive
CCCCC[C@H](C)N1C[C@@H](COCc2ccccc2)Oc2cc(N3CCC[C@H]3CO)ccc2S1(=O)=O	none (no result: PAD4 inh, HTRA1 inhibitor)
